Measurements as given in ChEMBL document CHEMBL1821679, “Targeting the heat shock protein 90 dimer with dimeric inhibitors” (J Med Chem, 2011).
Activity calls are given as the source filed them. The calls are words filed in the database; no cut-off is given here.

Tests used:
[1] = tested on: MCF7; assay: Antiproliferative activity against human MCF7 cells after 72 hrs by MTS/PMS assay; format: functional, cell-based; details: MCF7, 72 h
Summary of the method: (§1)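 Cells grown in medium with non-essential amino acids, 2 mM L-glutamine, streptomycin, penicillin and 10% FBS at 37 °C, 5% CO2; seeded 2000/well, attached overnight. Test agent added over a concentration range in DMSO (1% final), 72 h exposure. Viable cells counted by MTS/PMS read-out against 1% DMSO wells as 100% proliferation. IC50 taken as mean ± SD of at least two separate experiments, each in triplicate.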

[2] = tested on: HT-29; assay: Antiproliferative activity against human HT-29 cells after 72 hrs by MTS/PMS assay; format: functional, cell-based; details: HT-29, 72 h; summary of the method: as §1
[3] = Antiproliferative activity against human PC3MM2 cells after 72 hrs by MTS/PMS assay; format: functional, cell-based; details: PC3MM2, 72 h; summary of the method: as §1
[4] = tested on: SK-BR-3; assay: Antiproliferative activity against human SKBR3 cells after 72 hrs by MTS/PMS assay; format: functional, cell-based; details: SK-BR-3, 72 h; summary of the method: as §1
[5] = tested on: A549; assay: Antiproliferative activity against human A549 cells after 72 hrs by MTS/PMS assay; format: functional, cell-based; details: A549, 72 h; summary of the method: as §1
[6] = molecular target: T1, Heat shock protein HSP90 (Homo sapiens) (UniProt P07900+P08238); assay: Inhibition of Hsp90 in human MCF7 cells assessed as induction of Raf degradation at 0.5 fold IC50 after 24 hrs by Western blot method; format: cell-based
Summary of the method: (§2)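 MCF-7 cells treated 24 h with compound in DMSO (1% final); geldanamycin 500 nM served as positive control and DMSO as vehicle control. Cells harvested in cold PBS and lysed 1 h on ice in RIPA with 1 mM PMSF, 2 mM orthovanadate and protease inhibitors. Lysates clarified 14,000g, 15 min, 4 °C. Protein (20 µg, BCA) resolved under reducing conditions and blotted on PVDF for Her2, Raf and Akt, with actin as loading control. Detection by HRP secondary antibody and chemiluminescence.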

[7] = molecular target: T1, Heat shock protein HSP90 (Homo sapiens); assay: Inhibition of Hsp90 in human MCF7 cells assessed as induction of Her2 degradation at 5 fold IC50 after 24 hrs by Western blot method; format: cell-based; summary of the method: as §2
[8] = molecular target: T1, Heat shock protein HSP90 (Homo sapiens); assay: Inhibition of Hsp90 in human MCF7 cells assessed as induction of Akt degradation at 5 fold IC50 after 24 hrs by Western blot method; format: cell-based; summary of the method: as §2
[9] = molecular target: T1, Heat shock protein HSP90 (Homo sapiens); assay: Inhibition of Hsp90 in human MCF7 cells assessed as induction of Raf degradation at 5 fold IC50 after 24 hrs by Western blot method; format: cell-based; summary of the method: as §2
[10] = molecular target: T1, Heat shock protein HSP90 (Homo sapiens); assay: Inhibition of Hsp90 in human MCF7 cells assessed as induction of Akt degradation at 0.5 fold IC50 after 24 hrs by Western blot method; format: cell-based; summary of the method: as §2
[11] = molecular target: T1, Heat shock protein HSP90 (Homo sapiens); assay: Inhibition of Hsp90 in human MCF7 cells assessed as induction of Her2 degradation at 0.5 fold IC50 after 24 hrs by Western blot method; format: cell-based; summary of the method: as §2

Row | SMILES | IC50 [1] [nM] | IC50 [2] [nM] | IC50 [4] [nM] | IC50 [5] [nM] | inhibition [6] | inhibition [7] | inhibition [8] | inhibition [9] | inhibition [10] | inhibition [11] | IC50 [3] [nM]
1 | COc1ccc(C(=O)Nc2cc3ccc(OCCCN(C)C)c(C)c3oc2=O)cc1-c1cc(C(=O)Nc2cc3ccc(OCCCN(C)C)c(C)c3oc2=O)ccc1OC | 11700 | 62700 | 9500 | 93400 | – | – | – | – | – | – | 52300
2 | COc1cc2cc(NC(=O)CCC/C=C/CCCC(=O)Nc3cc4cc(OC)c(OC5CCN(C)CC5)c(C)c4oc3=O)c(=O)oc2c(C)c1OC1CCN(C)CC1 | 310 | – | 220 | 37700 | Active | Active | Active | Active | Active | Active | 380
3 | Cc1c(OCCCN(C)C)ccc2cc(NC(=O)C/C=C/CC(=O)Nc3cc4ccc(OCCCN(C)C)c(C)c4oc3=O)c(=O)oc12 | 840 | 12200 | 460 | 19400 | inactive | inactive | inactive | inactive | inactive | inactive | 15200
4 | COc1ccc(C(=O)Nc2cc3ccc(O[C@@H]4OC(C)(C)[C@H](OC)[C@@H](O)[C@H]4O)c(C)c3oc2=O)cc1-c1cc(C(=O)Nc2cc3ccc(O[C@@H]4OC(C)(C)[C@H](OC)[C@@H](O)[C@H]4O)c(C)c3oc2=O)ccc1OC | 760 | 36500 | 1160 | 35400 | Active | Active | Active | Active | Active | Active | 36700
5 | COc1ccc(C(=O)Nc2cc3ccc(O[C@@H]4OC(C)(C)[C@H](OC)[C@@H](O)[C@H]4O)c(OC)c3oc2=O)cc1-c1cc(C(=O)Nc2cc3ccc(O[C@@H]4OC(C)(C)[C@H](OC)[C@@H](O)[C@H]4O)c(OC)c3oc2=O)ccc1OC | 880 | 270 | 910 | 210 | Active | Active | Active | Active | Active | Active | 270
6 | Cc1c(OC2CCN(C)CC2)ccc2cc(NC(=O)C/C=C/CC(=O)Nc3cc4ccc(OC5CCN(C)CC5)c(C)c4oc3=O)c(=O)oc12 | 290 | 7100 | 180 | 21500 | Active | Active | Active | Active | Active | Active | 7510
7 | COc1cc2cc(NC(=O)C/C=C/CC(=O)Nc3cc4cc(OC)c(OC5CCN(C)CC5)c(C)c4oc3=O)c(=O)oc2c(C)c1OC1CCN(C)CC1 | 560 | – | 270 | 1250 | Active | Active | Active | Active | Active | Active | 170
8 | COc1cc(C(=O)Nc2cc3ccc(O[C@@H]4OC(C)(C)[C@H](OC)[C@@H](O)[C@H]4O)c(C)c3oc2=O)cc(-c2cc(OC)cc(C(=O)Nc3cc4ccc(O[C@@H]5OC(C)(C)[C@H](OC)[C@@H](O)[C@H]5O)c(C)c4oc3=O)c2)c1 | 1850 | 11700 | 1950 | 28900 | – | – | – | – | – | – | 12500
9 | COc1cc2cc(NC(=O)CC/C=C/CCC(=O)Nc3cc4cc(OC)c(OC5CCN(C)CC5)c(C)c4oc3=O)c(=O)oc2c(C)c1OC1CCN(C)CC1 | 1310 | – | 1100 | 1440 | Active | Active | Active | Active | Active | Active | 4860
10 | COc1ccc(C(=O)Nc2cc3cc(OC)c(O[C@@H]4OC(C)(C)[C@H](OC)[C@@H](O)[C@H]4O)c(C)c3oc2=O)cc1-c1cc(C(=O)Nc2cc3cc(OC)c(O[C@@H]4OC(C)(C)[C@H](OC)[C@@H](O)[C@H]4O)c(C)c3oc2=O)ccc1OC | 720 | – | 110 | – | Active | Active | Active | Active | Active | Active | –

Now from value to molecule, other results behind:

Row | IC50 [1] [nM] | IC50 [2] [nM] | IC50 [4] [nM] | IC50 [5] [nM] | inhibition [6] | inhibition [7] | inhibition [8] | inhibition [9] | inhibition [10] | inhibition [11] | SMILES | IC50 [3] [nM]
11 | 3680 | 3900 | 2840 | 13200 | – | – | – | – | – | – | Cc1c(OC2CCN(C)CC2)ccc2cc(NC(=O)CCCCCCCCC(=O)Nc3cc4ccc(OC5CCN(C)CC5)c(C)c4oc3=O)c(=O)oc12 | 10200
12 | 270 | 50 | 150 | 5540 | Active | Active | Active | Active | Active | Active | Cc1c(OC2CCN(C)CC2)ccc2cc(NC(=O)CC/C=C/CCC(=O)Nc3cc4ccc(OC5CCN(C)CC5)c(C)c4oc3=O)c(=O)oc12 | 4190
13 | 880 | – | 370 | 1210 | Active | Active | Active | Active | Active | Active | COc1c(OC2CCN(C)CC2)ccc2cc(NC(=O)CCC/C=C/CCCC(=O)Nc3cc4ccc(OC5CCN(C)CC5)c(OC)c4oc3=O)c(=O)oc12 | 50
14 | 1120 | – | 2220 | 1220 | inactive | inactive | inactive | inactive | inactive | inactive | COc1c(OC2CCN(C)CC2)ccc2cc(NC(=O)CC/C=C/CCC(=O)Nc3cc4ccc(OC5CCN(C)CC5)c(OC)c4oc3=O)c(=O)oc12 | 60
15 | 1460 | – | 710 | – | Active | Active | Active | Active | Active | Active | COc1c(OC2CCN(C)CC2)ccc2cc(NC(=O)C/C=C/CC(=O)Nc3cc4ccc(OC5CCN(C)CC5)c(OC)c4oc3=O)c(=O)oc12 | 8630
16 | 630 | 240 | 890 | 220 | Active | inactive | Active | Active | Active | inactive | Cc1c(OC2CCN(C)CC2)ccc2cc(NC(=O)CCC/C=C/CCCC(=O)Nc3cc4ccc(OC5CCN(C)CC5)c(C)c4oc3=O)c(=O)oc12 | 440
17 | 2820 | 26300 | 1190 | 30400 | – | – | – | – | – | – | Cc1c(OC2CCN(C)CC2)ccc2cc(NC(=O)CCCCCCC(=O)Nc3cc4ccc(OC5CCN(C)CC5)c(C)c4oc3=O)c(=O)oc12 | 13800
